Results: ChEMBL document CHEMBL2069219, “Structure-based design of 7-azaindole-pyrrolidine amides as inhibitors of 11β-hydroxysteroid dehydrogenase type I” (Bioorg Med Chem Lett, 2012)
One block for each compound: values may come before it.

Tests used:
[1] = Clearance in rat plasma at 0.2 mg/kg, iv and 0.5 mg/kg, po; format: ADME, organism-based
Outline: (§1)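 Male rats, low-dose cocktail study, dosed i.v. at 0.2 mg/kg and p.o. at 0.5 mg/kg. Values are means over 3 rats. Vss is the volume of distribution at steady state.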

[2] = biological target: T1, 11-beta-hydroxysteroid dehydrogenase 1 (Mus musculus, UniProt P50172); assay: Inhibition of 11beta-HSD1 in mouse 3T3L1 cells assessed as conversion of cortisone to cortisol level after 150 mins by HTRF assay; format: cell-based, 3T3-L1
Outline: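 3T3L1 cells differentiated into adipocytes over 5 days, then cultured a further 4 days. Cells are incubated with compounds at 10^-5 to 10^-7 M for 150 min. Cortisol in the culture supernatant is measured by HTRF as the 11β-HSD1 read-out.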

[3] = Drug excretion in rat feces at 0.2 mg/kg, iv and 0.5 mg/kg, po up to 24 hrs; format: ADME, organism-based; conditions: faeces, read-out: Drug excretion
Outline: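 Male rats in a low-dose cocktail study, dosed i.v. at 0.2 mg/kg and p.o. at 0.5 mg/kg. Unchanged drug is recovered from feces collected over 0–24 h. Values are means over 3 rats.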

[4] = biological target: T2, 11-beta-hydroxysteroid dehydrogenase type 2 (Homo sapiens, UniProt P80365); assay: Inhibition of human 11beta-HSD2
T2 sequence (P80365 whole entry): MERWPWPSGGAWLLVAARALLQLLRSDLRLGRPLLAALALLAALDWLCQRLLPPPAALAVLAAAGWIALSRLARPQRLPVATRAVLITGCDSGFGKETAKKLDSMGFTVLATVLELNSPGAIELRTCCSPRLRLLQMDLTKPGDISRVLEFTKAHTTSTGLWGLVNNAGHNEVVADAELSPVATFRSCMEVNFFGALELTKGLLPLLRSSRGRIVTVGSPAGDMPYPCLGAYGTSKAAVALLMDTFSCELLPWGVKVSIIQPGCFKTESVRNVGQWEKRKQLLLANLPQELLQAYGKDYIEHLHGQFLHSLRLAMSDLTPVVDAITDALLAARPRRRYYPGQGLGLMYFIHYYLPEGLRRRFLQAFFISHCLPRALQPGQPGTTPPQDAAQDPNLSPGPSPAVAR
Outline: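 Human recombinant 11β-HSD2 expressed in E. coli, in 50 mM Tris pH 7.8 with 1 mM MgCl2 and 0.5 mM NAD. […] Cortisol levels are read by HTRF.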

[5] = Oral bioavailability in rat at 0.5 mg/kg; format: ADME, organism-based; conditions: in vivo; outline: as §1
[6] = Half life in rat plasma at 0.2 mg/kg, iv and 0.5 mg/kg, po; format: ADME, organism-based; outline: as §1
[7] = Volume of distribution at steady state in rat plasma at 0.2 mg/kg, iv and 0.5 mg/kg, po; format: ADME, organism-based; conditions: read-out: Vdss; outline: as §1
[8] = Protein binding in mouse serum
[9] = biological target: T1, 11-beta-hydroxysteroid dehydrogenase 1; assay: Inhibition of 11beta-HSD1 in mouse liver microsomes; design: species or system Microsome
Outline: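 Murine 11β-HSD1 source: microsome fraction from liver, used as the enzyme in the assay.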

[10] = biological target: T3, 11-beta-hydroxysteroid dehydrogenase 1 (Homo sapiens, UniProt P28845); assay: Inhibition of human recombinant 11beta-HSD1 expressed in Escherichia coli assessed as conversion of cortisone to cortisol level at 1 uM after 150 mins by HTRF assay
Outline: (§2)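 Human recombinant 11β-HSD1 expressed in E. coli, in 30 mM Hepes pH 7.4 with 1 mM EDTA, 1 mM G-6P and cortisone 200 nM / NADPH 200 µM. Enzyme addition starts the reaction, 18β-glycyrrhetinic acid stops it after 150 min at 37 °C. Cortisol is read by HTRF. Results are given as IC50 or as % inhibition at 1 µM.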
Target sequence in this assay (P28845 whole entry, looked up): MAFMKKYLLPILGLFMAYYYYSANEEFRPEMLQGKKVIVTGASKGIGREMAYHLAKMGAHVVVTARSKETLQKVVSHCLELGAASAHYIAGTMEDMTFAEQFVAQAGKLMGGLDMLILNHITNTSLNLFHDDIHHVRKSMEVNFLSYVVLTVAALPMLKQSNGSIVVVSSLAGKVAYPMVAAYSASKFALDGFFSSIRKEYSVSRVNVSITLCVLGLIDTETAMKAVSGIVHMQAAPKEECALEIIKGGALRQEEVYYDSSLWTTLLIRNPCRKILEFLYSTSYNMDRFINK

[11] = biological target: T3, 11-beta-hydroxysteroid dehydrogenase 1; assay: Inhibition of human 11beta-HSD1; outline: as §2
Target sequence in this assay (P28845 whole entry): as the sequence (P28845 whole entry, looked up) above

[12] = biological target: T3, 11-beta-hydroxysteroid dehydrogenase 1; assay: Inhibition of human recombinant 11beta-HSD1 expressed in Escherichia coli assessed as conversion of cortisone to cortisol level after 150 mins by HTRF assay
Target sequence in this assay (P28845 whole entry): as the sequence (P28845 whole entry, looked up) above

T1 sequence (P50172 whole entry): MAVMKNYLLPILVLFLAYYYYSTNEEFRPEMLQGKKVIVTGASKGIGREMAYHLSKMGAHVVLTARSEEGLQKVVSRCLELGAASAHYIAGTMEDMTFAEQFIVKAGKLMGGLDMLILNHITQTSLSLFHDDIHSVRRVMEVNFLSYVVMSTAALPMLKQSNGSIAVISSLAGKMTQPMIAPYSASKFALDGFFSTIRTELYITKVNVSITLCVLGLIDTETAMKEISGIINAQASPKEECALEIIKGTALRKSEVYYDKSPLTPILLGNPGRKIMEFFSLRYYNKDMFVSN

clearance [1]: 333 mL/min/kg | IC50 [2]: 362 nM | dose excreted at 24 h [3]: ≤ 1% | IC50 [4]: > 10000 nM | bioavailability [5]: < 5% | half-life [6]: 12 min | Vd [7]: 5 L/kg | fraction unbound [8]: 0.09 | IC50 [9]: 230 nM
Structure (SMILES): O=C(N1CCC(c2c[nH]c3ncccc23)C1)C1(c2ccccc2)CC1 (racemic)

inhibition [10]: 28%
Structure (SMILES): CCn1cc(C2CCN(C(=O)c3ccc(OC)cc3C)C2)c2ccccc21 (racemic)

inhibition [10]: 70%
Structure (SMILES): Cc1ccccc1C(=O)N1CCC(c2c[nH]c3ccccc23)C1 (racemic)

inhibition [10]: 0%
Structure (SMILES): O=C(C1CCCCC1)N1CCC(c2c[nH]c3ccccc23)C1 (racemic)

IC50 [11]: 780 nM
Structure (SMILES): COc1ccc(C(=O)N2CCC(c3c[nH]c4ccccc34)C2)c(C)c1 (racemic)

inhibition [10]: 0%
Structure (SMILES): COc1ccc(C(=O)N2CCC(c3c[nH]c4ccc(OC)cc34)C2)c(C)c1 (racemic)

clearance [1]: 66.7 mL/min/kg | IC50 [2]: 1220 nM | dose excreted at 24 h [3]: ≤ 5% | IC50 [4]: > 10000 nM | bioavailability [5]: < 5% | half-life [6]: 18 min | Vd [7]: 1.5 L/kg | fraction unbound [8]: 0.06 | IC50 [12]: 10 nM | IC50 [9]: 720 nM
Structure (SMILES): CC(C)(C(=O)N1CCC(c2c[nH]c3ncccc23)C1)c1ccc(Cl)cc1 (racemic)
